Tests used:
[1] = biological target: Sodium- and chloride-dependent GABA transporter 1 (Mus musculus) (UniProt P31648); experiment: Inhibition of [2H10]NO 711 binding to mouse GAT1 expressed in HEK293 cell membranes assessed as remaining NO711 binding at 100 uM after 40 mins by LC-ESI-MS-MS analysis relative to control
[2] = biological target: T1, GABA transporter 4 (Mus musculus, UniProt P31650); experiment: Inhibition of mouse GAT4 expressed in HEK293 cells assessed as decrease in [3H]GABA uptake preincubated for 25 mins followed by [3H]GABA addition measured after 4 mins by liquid scintillation counting analysis; format: cell-based
T1 sequence (P31650 whole entry): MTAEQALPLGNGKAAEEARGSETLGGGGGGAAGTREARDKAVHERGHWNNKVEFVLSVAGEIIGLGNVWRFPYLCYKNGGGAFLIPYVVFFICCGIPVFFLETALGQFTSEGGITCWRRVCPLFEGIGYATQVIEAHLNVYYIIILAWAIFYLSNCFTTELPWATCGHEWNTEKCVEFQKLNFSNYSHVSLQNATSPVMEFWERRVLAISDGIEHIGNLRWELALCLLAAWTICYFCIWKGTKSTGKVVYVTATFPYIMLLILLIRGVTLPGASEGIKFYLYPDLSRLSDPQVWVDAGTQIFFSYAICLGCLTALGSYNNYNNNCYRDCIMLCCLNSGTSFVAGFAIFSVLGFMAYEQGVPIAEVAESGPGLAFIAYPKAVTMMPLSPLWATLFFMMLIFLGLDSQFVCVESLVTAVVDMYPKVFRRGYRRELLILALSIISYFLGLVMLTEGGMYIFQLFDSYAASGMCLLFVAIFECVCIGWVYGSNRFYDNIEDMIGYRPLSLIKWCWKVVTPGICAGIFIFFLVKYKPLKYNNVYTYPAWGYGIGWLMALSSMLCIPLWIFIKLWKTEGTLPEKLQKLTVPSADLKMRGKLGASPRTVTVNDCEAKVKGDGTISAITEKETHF
Outline: (§1)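 [³H]GABA uptake assay in HEK cells expressing the mGAT subtype named in the line, run in triplicate. Potencies are given as pIC₅₀ ± SEM. No SEM is given where only one triplicate measurement was made. Where 100 µM test compound left uptake at or above 50% (pIC₅₀ ≤ 4.00), the percent remaining [³H]GABA uptake at 100 µM is reported instead.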

[3] = biological target: T2, Sodium- and chloride-dependent GABA transporter 1 (Mus musculus, UniProt P31648); experiment: Inhibition of mouse GAT1 expressed in HEK293 cells assessed as decrease in [3H]GABA uptake preincubated for 25 mins followed by [3H]GABA addition measured after 4 mins by liquid scintillation counting analysis; format: cell-based; outline: as §1
[4] = biological target: T2, Sodium- and chloride-dependent GABA transporter 1; experiment: Inhibition of [2H10]NO 711 binding to mouse GAT1 expressed in HEK293 cell membranes after 40 mins by LC-ESI-MS-MS analysis
Outline: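 MS Binding Assay on mGAT1 expressed in HEK cells, with NO711 as marker. Run in triplicate. Results are reported as pKi ± SEM. Where only one triplicate measurement was made, no SEM is given.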

[5] = tested on: betaine/GABA transporter BGT1 (mGAT2, Slc6a12) (Mus musculus); experiment: Inhibition of mouse GAT2 expressed in HEK293 cells assessed as decrease in [3H]GABA uptake at 100 uM preincubated for 25 mins followed by [3H]GABA addition measured after 10 mins by liquid scintillation counting analysis relative to control; design: scale not given: the % may be the effect or the level left
[6] = biological target: T3, GABA transporter 4 (Mus musculus) (UniProt P31650); experiment: Inhibition of mouse GAT4 expressed in HEK293 cells assessed as decrease in [3H]GABA uptake at 100 uM preincubated for 25 mins followed by [3H]GABA addition measured after 4 mins by liquid scintillation counting analysis relative to control; format: cell-based; design: scale not given: the % may be the effect or the level left; outline: as §1
T3 sequence (whole entry): T1 sequence (P31650 whole entry)

[7] = tested on: GABA transporter mGAT3 (Slc6a13) (Mus musculus); experiment: Inhibition of mouse GAT3 expressed in HEK293 cells assessed as decrease in [3H]GABA uptake at 100 uM preincubated for 25 mins followed by [3H]GABA addition measured after 4 mins by liquid scintillation counting analysis relative to control; design: scale not given: the % may be the effect or the level left
[8] = biological target: Sodium- and chloride-dependent GABA transporter 1 (Mus musculus) (UniProt P31648); experiment: Inhibition of mouse GAT1 expressed in HEK293 cells assessed as decrease in [3H]GABA uptake at 100 uM preincubated for 25 mins followed by [3H]GABA addition measured after 4 mins by liquid scintillation counting analysis relative to control; format: cell-based; design: scale not given: the % may be the effect or the level left; outline: as §1

| Activity [1] | IC50 [2] | IC50 [3] | Ki [4] | Activity [5] | Activity [6] | Activity [7] | Activity [8] | SMILES |
| --- | --- | --- | --- | --- | --- | --- | --- | --- |
| 59% | 1.66 µM | 64.6 µM | – | – | – | – | – | COc1ccc(C(OCCN2CCC[C@H](C(=O)O)C2)(c2ccc(OC)cc2)c2ccc(OC)cc2C)cc1 |
| – | 8.51 µM | 67.6 µM | 38 µM | – | – | – | – | COc1ccc(C(OCCN2CCCC(C(=O)O)C2)(c2ccc(OC)cc2C)c2ccc(OC)cc2C)cc1 (configuration not stated) |
| – | 12 µM | 11 µM | 1.91 µM | – | – | – | – | COc1ccc(C(C#CCN2CCCC(C(=O)O)C2)(c2ccc(OC)cc2)c2ccc3sccc3c2)cc1 (racemic) |
| – | 17.4 µM | 52.5 µM | 37.2 µM | – | – | – | – | COc1ccc(C(CC#CCN2CCCC(C(=O)O)C2)(c2ccc(OC)cc2)c2ccc(OC)cc2)cc1 (racemic) |
| – | – | 0.427 µM | 0.0912 µM | 66% | 64% | 61% | – | O=C(O)C1CCCN(CCC#CC(c2ccccc2)(c2ccccc2)c2ccccc2)C1 (racemic) |
| – | – | – | 77.6 µM | 84% | 79% | 82% | 68% | COc1ccc(C(C#CCN2CCCC(C(=O)O)C2)(c2ccc(OC)cc2)c2nccs2)cc1 (racemic) |
| 57% | 49 µM | – | – | 77% | – | – | 69% | C=C=C(CN1CCCC(C(=O)O)C1)C(c1ccc(OC)cc1)(c1ccc(OC)cc1)c1ccc(OC)cc1 (racemic) |
| – | 34.7 µM | 25.1 µM | 5.25 µM | 70% | – | – | – | COc1ccc(C(C#CCN2CCCC(C(=O)O)C2)(c2ccc(OC)cc2)c2ccsc2)cc1 (racemic) |
| – | 70.8 µM | 35.5 µM | 14.5 µM | 66% | – | 50% | – | O=C(O)C1CCCN(CC#CCC(c2ccccc2)(c2ccccc2)c2ccccc2)C1 (racemic) |
| – | 36.3 µM | 13.2 µM | 1.91 µM | 53% | – | – | – | COc1ccc(CC(C#CCN2CCCC(C(=O)O)C2)(c2ccc(OC)cc2)c2ccc(OC)cc2)cc1 (racemic) |
| – | 51.3 µM | 22.9 µM | 4.9 µM | – | – | – | – | COc1ccc(C(C#CCN2CCCC(C(=O)O)C2)(c2ccc(OC)cc2)c2ccc3c(c2)OCO3)cc1 (racemic) |
| – | 23.4 µM | 3.72 µM | 1.1 µM | 80% | – | – | – | COc1ccc(C(C#CCN2CCCC(C(=O)O)C2)c2ccc(OC)cc2)cc1 (racemic) |
| – | 25.7 µM | 15.8 µM | 2.75 µM | – | – | – | – | COc1ccc(C(C#CCCN2CCCC(C(=O)O)C2)(c2ccc(OC)cc2)c2ccc(OC)cc2)cc1 (racemic) |
| – | 41.7 µM | 8.32 µM | 2.14 µM | 67% | – | – | – | COc1ccc(C(C#CCN2CCCC(C(=O)O)C2)(Cc2ccccc2)c2ccc(OC)cc2)cc1 (racemic) |
| – | 29.5 µM | 14.5 µM | 4.37 µM | – | – | – | – | COc1ccc(C(C#CCN2CCCC(C(=O)O)C2)(c2ccc(OC)cc2)c2ccc(OC)cc2)cc1 (racemic) |
| 70% | – | – | – | 87% | 54% | 80% | 62% | C=C=C(CN1CCCC(C(=O)O)C1)C(c1ccccc1)(c1ccccc1)c1ccccc1 (racemic) |
| 83% | – | – | – | 106% | 91% | 103% | 80% | COc1ccc(C(C#CCN2CCCC(C(=O)O)C2)(c2ccc(OC)cc2)c2nccn2C)cc1 (racemic) |
| 59% | – | – | – | 72% | 69% | 74% | 66% | COc1ccc(C(O)(C#CCN2CCCC(C(=O)O)C2)c2ccc(OC)cc2)cc1 (racemic) |

| SMILES | Activity [1] | IC50 [2] | IC50 [3] | Ki [4] | Activity [5] | Activity [6] | Activity [7] | Activity [8] |
| --- | --- | --- | --- | --- | --- | --- | --- | --- |
| COc1ccc(C(/C=C/CN2CCCC(C(=O)O)C2)(c2ccc(OC)cc2)c2ccc(OC)cc2)cc1 (configuration not stated) | – | – | – | 14.8 µM | – | – | – | – |
